Test results as given in ChEMBL document CHEMBL1129565, “Selective inhibitors of monoamine oxidase. 3. Structure-activity relationship of tricyclics bearing imidazoline, oxadiazole, or tetrazole groups” (J Med Chem, 1996).
pIC50, pKi: −log10 of the molar value.

Assays:
[1] = target: T1, Amine oxidase [flavin-containing] A (Rattus norvegicus, UniProt P21396); assay: Inhibitory concentration against rat brain mitochondrial monoamine oxidase A
T1 sequence (P21396 whole entry): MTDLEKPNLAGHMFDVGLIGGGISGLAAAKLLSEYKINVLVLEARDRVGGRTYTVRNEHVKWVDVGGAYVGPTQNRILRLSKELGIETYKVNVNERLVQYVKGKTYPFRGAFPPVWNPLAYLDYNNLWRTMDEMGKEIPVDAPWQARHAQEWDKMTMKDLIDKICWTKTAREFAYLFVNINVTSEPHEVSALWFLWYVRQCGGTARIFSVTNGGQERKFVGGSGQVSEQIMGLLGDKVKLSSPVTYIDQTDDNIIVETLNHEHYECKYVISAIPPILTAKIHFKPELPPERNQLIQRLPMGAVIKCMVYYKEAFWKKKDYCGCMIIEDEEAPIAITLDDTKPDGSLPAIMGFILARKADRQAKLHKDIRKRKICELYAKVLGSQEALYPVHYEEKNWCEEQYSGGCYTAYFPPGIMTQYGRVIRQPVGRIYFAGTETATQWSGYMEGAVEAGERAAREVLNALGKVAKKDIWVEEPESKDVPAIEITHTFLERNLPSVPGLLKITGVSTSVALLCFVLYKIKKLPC
In short: (§1)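 Rat brain mitochondrial MAO extract preincubated with inhibitor 15 min at 37 °C in 50 mM potassium phosphate pH 7.4. [3H]serotonin added at 0.2 μM final, then 20 min incubation. Pargyline 2 mM blanks. Stopped with HCl, products extracted into ethyl acetate/toluene and counted radiometrically. Triplicates; IC50 from mean % inhibition vs log concentration.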

[2] = target: T1, Amine oxidase [flavin-containing] A; assay: Inhibition of the enzyme Monoamine oxidase A which was not completely reverserved after 24 hr of dialysis after po administration to rat (brain); assay type: organism-based; settings: in vivo
[3] = target: T2, Amine oxidase [flavin-containing] B (Rattus norvegicus, UniProt P19643); assay: Inhibitory activity against rat brain mitochondrial Monoamine oxidase B at 1 uM
T2 sequence (P19643 whole entry): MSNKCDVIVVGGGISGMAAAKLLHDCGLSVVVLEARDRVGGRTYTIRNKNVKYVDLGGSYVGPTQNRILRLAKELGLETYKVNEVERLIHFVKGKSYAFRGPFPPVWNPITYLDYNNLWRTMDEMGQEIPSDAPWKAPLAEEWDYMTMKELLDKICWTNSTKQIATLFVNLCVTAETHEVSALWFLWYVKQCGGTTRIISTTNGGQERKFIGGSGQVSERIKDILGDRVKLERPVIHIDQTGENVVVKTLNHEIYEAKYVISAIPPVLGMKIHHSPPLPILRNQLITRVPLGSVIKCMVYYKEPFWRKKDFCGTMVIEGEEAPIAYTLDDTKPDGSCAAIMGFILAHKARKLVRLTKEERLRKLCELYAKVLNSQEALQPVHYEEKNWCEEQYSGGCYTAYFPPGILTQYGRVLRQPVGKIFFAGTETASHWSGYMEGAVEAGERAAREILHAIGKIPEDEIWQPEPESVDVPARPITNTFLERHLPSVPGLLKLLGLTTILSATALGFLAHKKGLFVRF
In short: as §1, with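 “[14C]phenethylamine” for “[3H]serotonin”, “10” for “0.2”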

[4] = target: T1, Amine oxidase [flavin-containing] A; assay: Inhibitory concentration against rat brain mitochondrial Monoamine oxidase A at 1 uM; in short: as §1
[5] = target: T1, Amine oxidase [flavin-containing] A; assay: Inhibitory concentration against rat brain mitochondrial Monoamine oxidase A at <1 uM; in short: as §1
[6] = target: T2, Amine oxidase [flavin-containing] B; assay: Inhibitory activity against rat brain mitochondrial Monoamine oxidase B at < 1 uM
In short: as §1, with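 “[14C]phenethylamine” for “[3H]serotonin”, “10” for “0.2”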

[7] = target: T1, Amine oxidase [flavin-containing] A; assay: Inhibition of the enzyme Monoamine oxidase A which was not completely reverserved after 24 hr of dialysis
In short: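 Reversibility: MAO extract preincubated with or without inhibitor 15 min at 37 °C, in duplicate, then dialysed 24 h at 4 °C with shaking against 0.1 M potassium phosphate pH 7.4, 5% sucrose, 1 mM dithiothreitol, buffer changed ca. 3 and 19 h. Undialysed portions held at 4 °C; both assayed together for MAO activity.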

[8] = target: T2, Amine oxidase [flavin-containing] B; assay: Inhibitory activity against rat brain mitochondrial Monoamine oxidase B
In short: as §1, with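 “[14C]phenethylamine” for “[3H]serotonin”, “10” for “0.2”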

[9] = target: T1, Amine oxidase [flavin-containing] A; assay: Inhibitory concentration against rat brain mitochondrial Monoamine oxidase A at 0.1 uM; in short: as §1
[10] = target: T2, Amine oxidase [flavin-containing] B; assay: Inhibitory activity against rat brain mitochondrial Monoamine oxidase B at 0.1 uM
In short: as §1, with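 “[14C]phenethylamine” for “[3H]serotonin”, “10” for “0.2”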

[11] = target: T2, Amine oxidase [flavin-containing] B; assay: Inhibitory activity against rat brain mitochondrial Monoamine oxidase B at 0.3 uM
In short: as §1, with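 “[14C]phenethylamine” for “[3H]serotonin”, “10” for “0.2”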

[12] = target: T1, Amine oxidase [flavin-containing] A; assay: Ex vivo value for inhibition of MAO A of rats sacrificed 2 hr after po administration; assay type: organism-based
In short: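 Rats dosed orally, killed 2 h later; brain MAO A inhibition then measured ex vivo.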

[13] = target: T1, Amine oxidase [flavin-containing] A; assay: Inhibition of the enzyme MAO A which was not completely reverserved after 24 hr of dialysis after po administration to rat (brain); assay type: organism-based; settings: in vivo
[14] = target: T2, Amine oxidase [flavin-containing] B; assay: Inhibitory activity against rat brain mitochondrial Monoamine oxidase B at 10 uM
In short: as §1, with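 “[14C]phenethylamine” for “[3H]serotonin”, “10” for “0.2”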

[15] = target: T1, Amine oxidase [flavin-containing] A; assay: Inhibitory concentration against rat brain mitochondrial Monoamine oxidase A at 10 uM; in short: as §1
[16] = target: T2, Amine oxidase [flavin-containing] B; assay: Inhibitory activity against rat brain mitochondrial Monoamine oxidase B;NS=not significant at 0.1 uM
In short: as §1, with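 “[14C]phenethylamine” for “[3H]serotonin”, “10” for “0.2”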

SMILES | pIC50 [1] | inhibition at 1 µM [3] [%] | inhibition at 1 µM [4] [%] | further results
NCCNc1ccc2c(c1)C(=O)c1ccc(C3=NCCN3)cc1S2(=O)=O | 6.52 | 11 |  | Reversible [2]: 20%
O=C1c2ccc(C3=NCCN3)cc2S(=O)(=O)c2cc(C(F)(F)F)ccc21 |  | 10 | 12 | 
O=c1c2ccccc2sc2c(C3=NCCN3)cccc12 |  | 10 | 7 | 
O=S1(=O)c2ccccc2C(O)c2ccc(C3=NCCN3)cc21 (stereo not given) |  | 10 | 20 | 
O=S1(=O)c2ccccc2-c2cc(C3=NCCN3)ccc21 |  | 16 | 41 | 
CC(=O)N1CCN=C1c1ccc2c(c1)S(=O)(=O)c1ccc(F)cc1C2=O |  |  |  | Inhibition [5]: 4%; Inhibition [6]: -11%
Cc1ccc(C)c2c1[nH]c1ccc(C3=NCCN3)cc12 |  | 10 | 62 | 
O=c1c2ccccc2sc2cc(C3=NCCN3)ccc12 | 6.00 | 14 |  | 
O=C1c2ccccc2S(=O)(=O)c2cc(C3=NCCCN3)ccc21 |  | 5 | 37 | 
CCCOc1ccc2sc3cc(-c4nnc(C)o4)ccc3c(=O)c2c1 | 7.22 |  |  | Reversible [7]: 10%; pIC50 [8]: 6.00
c1ccc2c(c1)Oc1ccc(C3=NCCN3)cc1S2 | 7.00 |  |  | Reversible [7]: 46%; pIC50 [8]: 5.00
CCn1nnc(-c2ccc3c(c2)S(=O)(=O)c2ccccc2C3=O)n1 |  | 45 | 36 | 
c1cc2c3c([nH]c2cc1C1=NCCN1)CCCC3 |  | 9 | 20 | 
CCNc1ccc2c(c1)C(=O)c1ccc(C3=NCCN3)cc1S2(=O)=O | 8.00 | 0 |  | Reversible [2]: 0%
Cc1ccc2c(c1)S(=O)(=O)c1cc(C3=NCCN3)ccc1C2=O |  | 5 | 53 | 
O=c1c2ccc(-c3nnn(CCO)n3)cc2oc2ccc(OCCO)cc12 |  |  |  | Inhibition [5]: 29%; Inhibition [6]: 18%
Cn1nnnc1-c1ccc2c(c1)S(=O)(=O)c1ccccc1C2=O |  |  |  | inhibition at 0.1 µM [9]: 53%; inhibition at 0.1 µM [10]: 1%
CC(C)c1ccc2sc3cc(-c4nn[nH]n4)ccc3c(=O)c2c1 |  | 5 | 24 | 
Cn1nnc(-c2ccc3c(=O)c4cc(OCCO)ccc4oc3c2)n1 |  |  | 64 | Inhibition [6]: 21%
CCCc1ccc2c(c1)C(=O)c1ccc(C3=NCCN3)cc1S2(=O)=O | 7.40 |  |  | Reversible [7]: 2%; inhibition at 0.3 µM [11]: 0%
COc1ccc2c(c1)C(=O)c1ccc(C3=NCCN3)cc1S2(=O)=O | 8.00 | 33 |  | Reversible [7]: 5%
[O-][S+]1c2ccccc2Sc2ccc(C3=NCCN3)cc21 (stereo not given) |  | 14 | 14 | 
CN1CCN=C1c1ccc2c(c1)S(=O)(=O)c1ccccc1C2=O |  | 18 | 27 | Inhibition ([3]; 1 µM): 11%
COc1ccc2c(c1)C(=O)c1ccc(-c3nnn(C)n3)cc1S2(=O)=O | 8.70 |  |  | Reversible [7]: 29%; pIC50 [8]: 7.22
O=S1(=O)c2ccccc2-c2cc(-c3nn[nH]n3)ccc21 |  | 0 | 9 | 
CCc1ccc2c(c1)C(=O)c1ccc(C3=NCCN3)cc1S2(=O)=O | 8.00 |  |  | pKi [12]: 8.40; Reversible [13]: 11%; inhibition at 10 µM [14]: 27%
c1cc2c(cc1C1=NCCN1)Sc1cc(C3=NCCN3)ccc1O2 | 6.00 |  |  | pIC50 [8]: 5.00

SMILES | pIC50 [1] | inhibition at 1 µM [3] [%] | inhibition at 1 µM [4] [%] | further results
O=S1(=O)c2ccccc2Nc2cc(C3=NCCN3)ccc21 |  | 12 | 23 | 
CNc1ccc2c(c1)C(=O)c1ccc(C3=NCCN3)cc1S2(=O)=O | 7.64 |  |  | Reversible [7]: 8%
CCOc1ccc2c(c1)C(=O)c1ccc(C3=NCCN3)cc1S2(=O)=O | 8.15 | 12 |  | Reversible [7]: 4%
CCOc1ccc2oc3cc(-c4nnn(CC)n4)ccc3c(=O)c2c1 |  |  |  | Inhibition [5]: 6%; Inhibition [6]: 32%
CC1CN=C(c2ccc3c(c2)S(=O)(=O)c2ccccc2C3=O)N1 (stereo not given) |  |  |  | inhibition at 10 µM [15]: 36%; inhibition at 10 µM [14]: 49%
O=C1c2cc(N3CCOCC3)ccc2S(=O)(=O)c2cc(C3=NCCN3)ccc21 | 8.00 | 4 |  | 
COc1ccc2c(c1)C(=O)c1ccc(-c3nnc(C)o3)cc1S2(=O)=O | 9.00 |  |  | Reversible [7]: 14%; pIC50 [8]: 7.00
O=C1c2cc(C3=NCCN3)ccc2S(=O)(=O)c2cc(C3=NCCN3)ccc21 |  | 3 | 46 | 
Cn1nnc(-c2ccc3c(c2)S(=O)(=O)c2ccccc2C3=O)n1 | 8.00 | 10 |  | Reversible [7]: 100%
Cc1nc(-c2ccc3c(c2)Sc2ccccc2O3)no1 | 6.70 | 14 |  | 
CCCOc1ccc2c(c1)C(=O)c1ccc(C3=NCCN3C(C)=O)cc1S2(=O)=O |  |  |  | inhibition at 0.1 µM [9]: 16%; inhibition at 0.1 µM [10]: 20%
COc1nnc(-c2ccc3c(c2)S(=O)(=O)c2ccccc2C3=O)o1 | 7.10 | 14 |  | 
Cc1ccc2c(c1)C(=O)c1ccc(C3=NCCN3)cc1S2(=O)=O | 7.70 |  |  | Reversible [7]: 26%; inhibition at 10 µM [14]: 0%
CCN(C)c1ccc2c(c1)C(=O)c1ccc(C3=NCCN3)cc1S2(=O)=O | 7.40 |  |  | Reversible [2]: 20%; IC50 [16]: Not Active
c1ccc(Cn2c3ccccc3c3cc(C4=NCCN4)ccc32)cc1 |  |  |  | inhibition at 10 µM [15]: 20%; inhibition at 10 µM [14]: 61%
O=S1(=O)c2ccccc2Oc2ccc(C3=NCCN3)cc21 | 7.40 |  |  | Reversible [7]: 16%; Inhibition [6]: 59%
CCn1nnc(-c2ccc3c(=O)c4cc(O)ccc4oc3c2)n1 | 5.70 |  |  | pIC50 [8]: 7.00
C=CCNc1ccc2c(c1)C(=O)c1ccc(C3=NCCN3)cc1S2(=O)=O | 8.05 | 12 |  | Reversible [7]: 5%
c1ccc2c(c1)Cc1cc(C3=NCCN3)ccc1-2 |  | 11 | 59 | 
Cc1nc(-c2ccc3c(c2)S(=O)(=O)c2ccccc2O3)no1 |  | 17 | 98 | 
O=C1c2cc(F)ccc2S(=O)(=O)c2cc(C3=NCCN3)ccc21 | 6.70 | 12 |  | Reversible [7]: 62%
CC(C)c1ccc2c(c1)C(=O)c1ccc(-c3nnn(C)n3)cc1S2(=O)=O | 8.30 |  |  | Reversible [7]: 0%; inhibition at 0.1 µM [10]: -30%
CC(C)c1ccc2c(c1)C(=O)c1ccc(C3=NCCN3)cc1S2(=O)=O | 7.30 |  |  | Reversible [7]: 40%; inhibition at 0.1 µM [10]: 0%
O=C1c2ccccc2S(=O)(=O)c2cc(C3=NCCN3)ccc21 | 6.52 |  |  | pKi [12]: 7.10; Reversible [13]: 100%; inhibition at 0.3 µM [11]: 3%
O=C1c2ccccc2S(=O)(=O)c2c1cccc2C1=NCCN1 |  | -6 | -5 | 
CCc1nnc(-c2ccc3c(c2)S(=O)(=O)c2ccccc2C3=O)o1 | 6.30 | 23 |  | 
O=C1c2ccccc2S(=O)(=O)c2cc(-c3nn[nH]n3)ccc21 [DOXANTRAZOLE] |  |  |  | inhibition at 10 µM [15]: 9%; inhibition at 10 µM [14]: 1%
